From ChEMBL document CHEMBL4145631, “Riluzole-Triazole Hybrids as Novel Chemical Probes for Neuroprotection in Amyotrophic Lateral Sclerosis” (ACS Med Chem Lett, 2018)
Calls of active or inactive are those of the source.

What was measured:
Cortical neurone [1] = test: Neuroprotective activity against kainate-induced cell death in mouse primary cortical neurons by cell counting method; format: functional, cell-based
Mus musculus [2] = organism: Mus musculus; test: Neuroprotective activity against kainate-induced cell death in mouse primary motor neurons by MTT assay; format: functional
Cortical neurone [3] = test: Neuroprotective activity against kainate-induced cell damage in mouse primary cortical neurons assessed as reduction in kainate-induced neurofilament loss by measuring increase in MAPK level at 1 uM pretreated followed by kainate challenge measured after 18 hrs by fluorescence assay; format: functional, cell-based; details: in the assay text read “MAP2” for “MAPK”
Method in brief: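 Mouse primary cortical neurons cultured as previously described; dendritic processes stained with anti-MAP2 antibody. Cell-profile perimeter measured by image analysis, each condition normalized to kainate-only.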

Cortical neurone [4] = test: Neuroprotective activity against kainate-induced cell death in mouse primary cortical neurons by MTT assay; format: functional, cell-based
Mus musculus [5] = organism: Mus musculus; test: Neuroprotective activity against kainate-induced cell death in mouse primary motor neurons by caspase activation method; format: functional
Mus musculus [6] = organism: Mus musculus; test: Neuroprotective activity against kainate-induced cell death in mouse primary motor neurons by cell counting method; format: functional
Cortical neurone [7] = test: Toxicity in mouse primary cortical neurons assessed as MAP2 loss by fluorescence assay; format: cell-based
Method in brief: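 MAP2 immunostaining of dendritic processes in mouse primary cortical neurons, with cell-profile perimeter measured by image analysis.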

Cortical neurone [8] = test: Neuroprotective activity against kainate-induced cell death in mouse primary cortical neurons by caspase activation method; format: functional, cell-based
Cortical neurone [9] = test: Neuroprotective activity against kainate-induced cell damage in mouse primary cortical neurons assessed as reversal of kainate-induced reduction in calcium flux by fura-2-AM dye based fluorescence assay; format: functional
Method in brief: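 Mouse primary cortical neurons loaded with fura-2AM for 45 min, washed, then depolarized with 10 mM KCl to drive Ca2+ entry through voltage-gated calcium channels. Flux read on a plate-based system.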

Mus musculus [10] = organism: Mus musculus; test: Neuroprotective activity against kainate-induced cell damage in mouse primary motor neurons assessed as reversal of kainate-induced neuronal length preceding cell death at 500 nM by fluorescence assay; format: functional
Method in brief: (§1)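 Mouse primary motor neurons, fixed after treatment and stained with SMI-32 for neurofilaments, then fluorescently imaged. Sholl analysis counted process intersections at each 100 μm radius from the cell centre. Ten cells per condition, three independent experiments, data pooled.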

Mus musculus [11] = organism: Mus musculus; test: Neuroprotective activity against kainate-induced cell damage in mouse primary motor neurons assessed as reversal of kainate-induced neuronal length preceding cell death by fluorescence assay; format: functional; method in brief: as §1
Rattus norvegicus = test: Protection against glutamate-induced seizures in ip dosed Sprague-Dawley rat pretreated for 30 mins followed by glutamate challenge and measured for 30 mins; format: functional
Mus musculus [12] = organism: Mus musculus; test: Neuroprotective activity against kainate-induced cell damage in mouse primary motor neurons assessed as reversal of kainate-induced neuronal length preceding cell death at […] by fluorescence assay; format: functional; method in brief: as §1

Compound | Activity (Cortical neurone [1]) | Activity (Mus musculus [2]) | Activity (Cortical neurone [3]) | Activity (Cortical neurone [4]) | Activity (Mus musculus [5]) | Activity (Mus musculus [6]) | Activity (Cortical neurone [7]) | Activity (Cortical neurone [8]) | Activity (Cortical neurone [9]) | Activity (Mus musculus [10]) | Activity (Mus musculus [11]) | ED50 (Rattus norvegicus) | Activity (Mus musculus [12])
COC(=O)c1ccc(-c2cn(CCn3c(=N)sc4cc(OC(F)(F)F)ccc43)nn2)cc1 | inactive | inactive | inactive | inactive | inactive | inactive | Toxic | inactive | Active | – | – | – | –
N=c1sc2cc(OC(F)(F)F)ccc2n1CCn1cc(-c2ccncc2)nn1 | inactive | inactive | Active | inactive | inactive | inactive | – | inactive | Active | Active | – | – | –
N=c1sc2cc(OC(F)(F)F)ccc2n1CCn1cc(-c2ccccc2)nn1 | inactive | inactive | inactive | inactive | inactive | inactive | – | inactive | Active | – | inactive | – | –
CCc1ccc(-c2cn(CCn3c(=N)sc4cc(OC(F)(F)F)ccc43)nn2)cc1 | inactive | inactive | Active | inactive | inactive | inactive | – | inactive | Active | – | inactive | – | –
N=c1sc2cc(OC(F)(F)F)ccc2n1CCn1cc(-c2ccc(C(=O)O)cc2)nn1 | inactive | inactive | Active | inactive | inactive | inactive | – | inactive | Active | – | – | – | –
COc1ccc(-c2cn(CCn3c(=N)sc4cc(OC(F)(F)F)ccc43)nn2)cc1 | inactive | inactive | inactive | inactive | inactive | inactive | – | inactive | Active | – | – | – | –
N=c1sc2cc(OC(F)(F)F)ccc2n1CCn1cc(-c2ccsc2)nn1 | inactive | inactive | inactive | inactive | inactive | inactive | – | inactive | Active | – | – | – | –
N=c1sc2cc(OC(F)(F)F)ccc2n1CCn1cc(-c2ccc([N+](=O)[O-])cc2)nn1 | inactive | inactive | inactive | inactive | inactive | inactive | – | inactive | Active | – | – | – | –
CC(C)(C)c1cn(CCn2c(=N)sc3cc(OC(F)(F)F)ccc32)nn1 | inactive | inactive | inactive | inactive | inactive | inactive | – | inactive | Active | – | – | – | –
N=c1sc2cc(OC(F)(F)F)ccc2n1CCn1cc(-c2cccc(N)c2)nn1 | inactive | inactive | inactive | inactive | inactive | inactive | – | inactive | Active | – | – | – | –
N=c1sc2cc(OC(F)(F)F)ccc2n1CCn1cc(-c2ccccc2C(F)(F)F)nn1 | inactive | inactive | inactive | inactive | inactive | inactive | – | inactive | Active | – | – | – | –
Nc1nc2ccc(OC(F)(F)F)cc2s1 [RILUZOLE] | inactive | inactive | inactive | inactive | inactive | inactive | – | inactive | – | – | – | 3.2 mg/kg | Active
CC(C)(C)c1ccc(-c2cn(CCn3c(=N)sc4cc(OC(F)(F)F)ccc43)nn2)cc1 | inactive | inactive | inactive | inactive | inactive | inactive | – | inactive | Active | – | – | – | –
N=c1sc2cc(OC(F)(F)F)ccc2n1CCn1cc(C2CC2)nn1 | inactive | inactive | inactive | inactive | inactive | inactive | – | inactive | Active | – | – | – | –
N=c1sc2cc(OC(F)(F)F)ccc2n1CCn1cc(-c2cccc(C(F)(F)F)c2)nn1 | inactive | inactive | inactive | inactive | inactive | inactive | – | inactive | Active | – | – | – | –
N=c1sc2cc(OC(F)(F)F)ccc2n1CCN1CCN(c2ccccc2)CC1 | – | – | – | – | – | – | – | – | – | – | – | 3.5 mg/kg | –
N=c1sc2cc(OC(F)(F)F)ccc2n1CCn1cc(-c2cccs2)nn1 | inactive | inactive | Active | inactive | inactive | inactive | – | inactive | Active | – | – | – | –
N=c1sc2cc(OC(F)(F)F)ccc2n1CCn1cc(-c2ccccc2Br)nn1 | inactive | inactive | inactive | inactive | inactive | inactive | – | inactive | Active | – | – | – | –
COc1ccccc1-c1cn(CCn2c(=N)sc3cc(OC(F)(F)F)ccc32)nn1 | inactive | inactive | inactive | inactive | inactive | inactive | – | inactive | Active | – | – | – | –
CC(C)CCc1cn(CCn2c(=N)sc3cc(OC(F)(F)F)ccc32)nn1 | inactive | inactive | inactive | inactive | inactive | inactive | – | inactive | Active | – | – | – | –
N=c1sc2cc(OC(F)(F)F)ccc2n1CCn1cc(-c2cccc3ccccc23)nn1 | inactive | inactive | inactive | inactive | inactive | inactive | – | inactive | Active | – | – | – | –
N=c1sc2cc(OC(F)(F)F)ccc2n1CCn1cc(C2CCCC2)nn1 | inactive | inactive | inactive | inactive | inactive | inactive | – | inactive | Active | – | – | – | –
N=c1sc2cc(OC(F)(F)F)ccc2n1CCN1CCC(c2ccccc2)CC1 | – | – | – | – | – | – | – | – | – | – | – | 3 mg/kg | –
N=c1sc2cc(OC(F)(F)F)ccc2n1CCn1cc(-c2cccc(Cl)c2)nn1 | inactive | inactive | inactive | inactive | inactive | inactive | – | inactive | Active | – | – | – | –
COc1cccc(-c2cn(CCn3c(=N)sc4cc(OC(F)(F)F)ccc43)nn2)c1 | inactive | inactive | inactive | inactive | inactive | inactive | – | inactive | Active | – | – | – | –
N=c1sc2cc(OC(F)(F)F)ccc2n1CCn1cc(-c2ccccc2F)nn1 | inactive | inactive | inactive | inactive | inactive | inactive | – | inactive | Active | – | – | – | –
N=c1sc2cc(OC(F)(F)F)ccc2n1CCn1cc(-c2ccc(Br)cc2)nn1 | inactive | inactive | Active | inactive | inactive | inactive | – | inactive | Active | – | inactive | – | –
